# In ChEMBL document CHEMBL4052828, “Discovery of 4-((7H-Pyrrolo[2,3-d]pyrimidin-4-yl)amino)-N-(4-((4-methylpiperazin-1-yl)methyl)phenyl)-1H-pyrazole-3-carboxamide (FN-1501), an FLT3- and CDK-Kinase Inhibitor with Potentially High Efficiency against Acute Myelocytic Leukemia” (J Med Chem, 2018):
# Calls of active or inactive are those of the source. The rule behind the calls is not given here.
# Key:
# [1] = Terminal half life in rat liver microsomes by LC-MS/MS analysis; assay type: ADME, microsome; conditions: read-out: beta t1/2 (converted)
# In short: (§1)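 Metabolic stability measured by incubating compound in human, rat, mouse, dog and monkey liver microsomes. Terminal t1/2 determined.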
# [2] = target: Receptor-type tyrosine-protein kinase FLT3 (Homo sapiens) (UniProt P36888); assay: Inhibition of FLT3 phosphorylation in human MV4-11 cells assessed as decrease in AKT phosphorylation at 0.02 to 1 uM after 24 hrs by Western blot analysis; assay type: cell-based
# In short: (§2)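 MV4-11 cells treated with increasing concentrations of compound for 24 h. Lysates immunoblotted for phosphorylated FLT3, STAT5, ERK, AKT and Rb.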
# MV4-11 [3] = assay: Induction of apoptosis in human MV4-11 cells assessed as late apoptotic cells at 0.5 uM after 24 hrs by annexin V-FITC/propidium iodide staining-based flow cytometric method (reference value: 2.54%); assay type: functional
# MV4-11 [4] = assay: Induction of apoptosis in human MV4-11 cells assessed as late apoptotic cells at 1 uM after 24 hrs by annexin V-FITC/propidium iodide staining-based flow cytometric method (reference value: 2.54%); assay type: functional
# HCT-116 [5] = assay: Cell cycle arrest in human HCT116 cells assessed as accumulation at G2/M phase at 0.1 to 1 uM after 24 hrs by propidium iodide/BrdU staining-based flow cytometric method; assay type: functional
# In short: (§3)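 Cells treated with compound for 24 h, then fixed. Double-stained with propidium iodide and BrdU for flow cytometric analysis of cell cycle distribution.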
# [6] = target: Receptor-type tyrosine-protein kinase FLT3 (Homo sapiens) (UniProt P36888); assay: Inhibition of FLT3 phosphorylation in human MV4-11 cells assessed as decrease in STAT5 phosphorylation at 0.02 to 1 uM after 24 hrs by Western blot analysis; assay type: cell-based; in short: as §2
# [7] = Intrinsic clearance in rat liver microsomes by LC-MS/MS analysis; assay type: ADME, microsome; conditions: read-out: CLH
# MV4-11 [8] = assay: Induction of apoptosis in human MV4-11 cells at 2 uM after 24 hrs by annexin V-FITC/propidium iodide staining-based flow cytometric method; assay type: functional, cell-based
# [9] = Intrinsic clearance in human liver microsomes by LC-MS/MS analysis; assay type: ADME, microsome; conditions: read-out: CLH
# MCF7 = assay: Growth inhibition of human MCF7 cells after 72 hrs by CellTiter-Glo assay; assay type: functional; conditions: MCF7, 72 h
# [10] = Intrinsic clearance in dog liver microsomes by LC-MS/MS analysis; assay type: ADME, Canis lupus familiaris, microsome; conditions: read-out: CLH
# [11] = Toxicity in ICR mouse administered via gavage measured for 12 days; conditions: in vivo, po
# [12] = target: T1, Receptor-type tyrosine-protein kinase FLT3 (Homo sapiens, UniProt P36888); assay: Inhibition of human FLT3 using EAIYAAPFAKKK as substrate preincubated for 20 mins followed by [gamma-33P]-ATP addition measure after 120 mins by filter binding method
# T1 sequence (P36888 whole entry): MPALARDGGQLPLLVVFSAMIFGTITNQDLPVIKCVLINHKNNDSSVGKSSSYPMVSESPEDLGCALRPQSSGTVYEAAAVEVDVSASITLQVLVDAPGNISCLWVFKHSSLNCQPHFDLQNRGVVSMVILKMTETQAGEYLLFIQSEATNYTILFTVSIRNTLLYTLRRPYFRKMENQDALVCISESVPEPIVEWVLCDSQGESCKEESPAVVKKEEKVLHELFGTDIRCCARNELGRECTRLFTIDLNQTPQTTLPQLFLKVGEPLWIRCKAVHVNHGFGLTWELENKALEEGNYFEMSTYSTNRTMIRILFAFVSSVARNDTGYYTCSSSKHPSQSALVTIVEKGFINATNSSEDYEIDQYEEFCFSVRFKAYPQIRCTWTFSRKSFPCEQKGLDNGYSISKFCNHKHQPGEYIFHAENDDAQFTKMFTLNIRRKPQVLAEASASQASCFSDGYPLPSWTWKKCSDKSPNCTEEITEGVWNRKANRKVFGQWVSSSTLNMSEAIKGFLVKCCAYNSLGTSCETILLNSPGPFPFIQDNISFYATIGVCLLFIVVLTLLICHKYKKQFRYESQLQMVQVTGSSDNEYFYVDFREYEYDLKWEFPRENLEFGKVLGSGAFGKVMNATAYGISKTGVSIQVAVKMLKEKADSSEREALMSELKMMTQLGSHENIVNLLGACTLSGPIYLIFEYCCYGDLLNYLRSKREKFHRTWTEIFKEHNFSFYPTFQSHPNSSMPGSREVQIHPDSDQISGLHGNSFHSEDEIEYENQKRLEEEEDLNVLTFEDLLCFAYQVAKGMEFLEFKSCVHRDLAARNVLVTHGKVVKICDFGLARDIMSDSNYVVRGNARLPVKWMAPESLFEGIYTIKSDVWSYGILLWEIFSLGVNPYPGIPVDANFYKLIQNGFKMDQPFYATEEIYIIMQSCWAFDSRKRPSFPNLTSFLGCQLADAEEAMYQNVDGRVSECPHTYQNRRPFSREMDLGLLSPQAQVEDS
# In short: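 Compound preincubated with kinase 20 min at room temperature. Filter-binding read-out, curve-fitted IC50; mean ± SD of three independent experiments.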
# MV4-11 [13] = assay: Cell cycle arrest in human MV4-11 cells assessed as accumulation at G0/G1 phase after 24 hrs by propidium iodide/BrdU staining-based flow cytometric method; assay type: functional; in short: as §3
# [14] = Terminal half life in mouse liver microsomes by LC-MS/MS analysis; assay type: ADME, microsome; conditions: read-out: beta t1/2 (converted); in short: as §1
# CDK6/cyclin D1 = CDK6/cyclin D1 (Homo sapiens, UniProt Q00534); assay: Inhibition of human CDK6/Cyclin D1 using RB protein as substrate preincubated for 20 mins followed by [gamma-33P]-ATP addition measure after 120 mins by filter binding method; assay type: protein-complex assay
# In short: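 Compound preincubated with kinase 20 min at room temperature. Reaction started with 10 μM [γ-33P]ATP and run 120 min at 25°C. Filter-binding read-out, curve-fitted IC50; mean ± SD of three independent experiments.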
# MGC-803 = assay: Growth inhibition of human MGC803 cells after 72 hrs by CellTiter-Glo assay; assay type: functional; conditions: MGC-803, 72 h
# [15] = Intrinsic clearance in mouse liver microsomes by LC-MS/MS analysis; assay type: ADME, microsome; conditions: read-out: CLH
# MV4-11 [16] = assay: Antitumor activity against human MV4-11 cells xenografted in nu/nu mouse assessed as tumor regression at 40 mg/kg, iv qd measured on day 21 relative to vehicle-treated control; assay type: functional
# In short: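 Female nu/nu mice bearing MV4-11 xenografts; dosing began once tumors reached 200 mm3. Given iv once daily for 21 days, with a vehicle-only group. Body weight and tumor size tracked relative to initial values, set as 100%. Tumors weighed at the end of the 22-day treatment period.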
# MV4-11 [17] = assay: Antitumor activity against human MV4-11 cells xenografted in nu/nu mouse assessed as tumor regression at 15 mg/kg, iv qd measured on day 21 relative to vehicle-treated control; assay type: functional
# MV4-11 [18] = assay: Induction of apoptosis in human MV4-11 cells assessed as early apoptotic cells at 2 uM after 24 hrs by annexin V-FITC/propidium iodide staining-based flow cytometric method (reference value: 3.54%); assay type: functional
# HCT-116 [19] = assay: Growth inhibition of human HCT116 cells after 72 hrs by CellTiter-Glo assay; assay type: functional; conditions: HCT-116, 72 h
# [20] = Terminal half life in human liver microsomes by LC-MS/MS analysis; assay type: ADME, microsome; conditions: read-out: beta t1/2 (converted); in short: as §1
# Chain of CDK6/cyclin D1 (P24385 whole entry): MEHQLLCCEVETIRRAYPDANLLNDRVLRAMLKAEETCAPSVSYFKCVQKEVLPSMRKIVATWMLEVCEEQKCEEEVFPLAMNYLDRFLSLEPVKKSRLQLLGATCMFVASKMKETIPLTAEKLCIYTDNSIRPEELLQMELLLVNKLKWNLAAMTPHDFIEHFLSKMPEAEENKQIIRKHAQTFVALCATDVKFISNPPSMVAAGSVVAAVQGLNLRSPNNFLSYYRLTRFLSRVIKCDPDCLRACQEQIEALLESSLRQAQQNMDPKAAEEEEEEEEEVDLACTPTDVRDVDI
# Chain of CDK6/cyclin D1 (Q00534 whole entry): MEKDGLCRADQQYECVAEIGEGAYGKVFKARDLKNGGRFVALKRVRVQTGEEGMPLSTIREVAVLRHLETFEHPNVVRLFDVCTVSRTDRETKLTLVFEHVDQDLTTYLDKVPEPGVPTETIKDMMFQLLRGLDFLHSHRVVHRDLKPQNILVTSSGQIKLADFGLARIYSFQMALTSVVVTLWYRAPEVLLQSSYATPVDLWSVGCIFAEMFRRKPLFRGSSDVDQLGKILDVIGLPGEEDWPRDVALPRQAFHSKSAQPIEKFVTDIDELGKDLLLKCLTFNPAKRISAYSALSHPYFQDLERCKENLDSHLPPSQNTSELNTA
smiles,measurement,setting,value
CN1CCN(Cc2ccc(NC(=O)c3n[nH]cc3Nc3ncnc4[nH]ccc34)cc2)CC1,half-life,[1],1.03 h
same,inhibition,[2],Active
same,Activity,MV4-11 [3],13.44%
same,Activity,MV4-11 [4],14.79%
same,Activity,HCT-116 [5],Active
same,inhibition,[6],Active
same,CLint scaled,[7],40.3 mL/min/kg
same,Activity,MV4-11 [8],Dose-dependent effect
same,CLint scaled,[9],13.3 mL/min/kg
same,GI50,MCF7,2840 nM
same,CLint scaled,[10],129 mL/min/kg
same,LD50 at 288 h,[11],186 mg/kg
same,IC50,[12],0.27 to 0.28 nM
same,Activity,MV4-11 [13],Dose-dependent effect
same,half-life,[14],0.66 h
same,IC50,CDK6/cyclin D1,1.96 nM
same,GI50,MGC-803,370 nM
same,CLint scaled,[15],139 mL/min/kg
same,Activity,MV4-11 [16],81.33%
same,Activity,MV4-11 [17],-6.11%
same,Activity,MV4-11 [18],54.13%
same,GI50,HCT-116 [19],90 nM
same,half-life,[20],1.72 h
